Each structure is given as a SMILES string. ≈ marks a conversion by molar mass, not a printed value.

The subject of data set [1] is Hepatitis C virus. As to the kind of experiment: Inhibition of HCV 1b NS5Bdelta21 polymerase assessed as [3H]UTP incorporated into the biotinylated primer after 90 mins by scintillation counting. Format: functional, Hepatitis C virus subtype 1b.
A short description of data set [2]: Cytotoxicity against human HuH7 cells. It is filed as cell-based, Huh-7. The settings on record: read-out: TC50 (the source's name).
Data set [3] has as its system Hepatitis C virus. As to the kind of experiment: Antiviral activity against HCV1b in human Huh7 cells assessed as reduction of viral RNA replication after 72 hrs by luciferase reporter assay. Format: functional, organism-based, Hepacivirus hominis. Particulars: genotype 1b, Huh-7, 72 h. Background: In a reporter assay the amount or activity of a reporter protein is the signal.

Data set [4] can be described thus: Inhibition of calf thymus DNA-directed RNA polymerase 2 assessed as [33P]UTP incorporated into the RNA after 120 mins by scintillation counting. Details: species or system Bos taurus.
Data set [5] can be described thus: Solubility in phosphate buffer at pH 7.2 after 24 hrs by shake flask method. It is filed as physicochemical.
A short description of data set [6]: Permeability across human Caco-2 cells. It is filed as ADME, cell-based. The settings on record: read-out: permeability. Background: Caco-2 cells form a polarised layer with tight junctions and transporters.
A short description of data set [7]: (§1) Half life in human liver microsomes at 10 uM. Format: ADME, Microsome. The settings on record: liver microsomes. The procedure, abridged:
(§2)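 Half-life was measured with compound at 10 µM in human or rat liver microsomes.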
(In general: Microsomes from liver hold many membrane-bound enzymes, among them those of drug oxidation.)

Data set [8] can be described thus: Half life in rat liver microsomes at 10 uM. Format: ADME, Microsome. The procedure, abridged:
as §2

A further data set addresses Cytochrome P450 2C9 (Homo sapiens, UniProt P11712). As to the kind of experiment: Inhibition of CYP2C9. It is filed as ADME.
For another data set, the target named is Cytochrome P450 2C19 (Homo sapiens, UniProt P33261). As to the kind of experiment: Inhibition of CYP2C19. Format: ADME.
Data set [9] is described as follows: Cmax in Sprague-Dawley rat plasma at 5 mg/kg, po. Details: dose 5 mg/kg, route oral. It is filed as ADME, organism-based. The procedure, abridged:
(§3)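 Male Sprague-Dawley rats, fasted overnight, given 5 mg/kg by oral gavage in 0.5% methocel/0.3% Tween-80. Plasma was pooled from three animals at each time point over 0–8 h. Compound was quantified after liquid–liquid extraction by HPLC with UV detection.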

Data set [10] can be described thus: Tmax in Sprague-Dawley rat plasma at 5 mg/kg, po. Format: ADME, organism-based. The arrangement: dose 5 mg/kg, route oral. The procedure, abridged:
as §3

Data set [11] in a line: AUC in Sprague-Dawley rat plasma at 5 mg/kg, po. Format: ADME, organism-based. The arrangement: dose 5 mg/kg, route oral. The procedure, abridged: as §3
A short description of data set [12]: Mean residence time in Sprague-Dawley rat plasma at 5 mg/kg, po. It is filed as ADME, organism-based. The arrangement: dose 5 mg/kg, route oral. The procedure, abridged: as §3
For the next data set, the species on record is Homo sapiens. The experiment in a line: Protein binding in human plasma by equilibrium dialysis method. The settings on record: read-out: PPB (converted).
The test system of another data set is Liver microsomes. The description is as §1. Format: ADME, Microsome. The settings on record: microsomes, 10 µM. The procedure, abridged: as §2
Another data set concerns the target Cytochrome P450 3A4 (Homo sapiens, UniProt P08684). As to the kind of experiment: Inhibition of CYP3A4. It is filed as ADME.

Cytochrome P450 2C9, sequence (P11712 whole entry): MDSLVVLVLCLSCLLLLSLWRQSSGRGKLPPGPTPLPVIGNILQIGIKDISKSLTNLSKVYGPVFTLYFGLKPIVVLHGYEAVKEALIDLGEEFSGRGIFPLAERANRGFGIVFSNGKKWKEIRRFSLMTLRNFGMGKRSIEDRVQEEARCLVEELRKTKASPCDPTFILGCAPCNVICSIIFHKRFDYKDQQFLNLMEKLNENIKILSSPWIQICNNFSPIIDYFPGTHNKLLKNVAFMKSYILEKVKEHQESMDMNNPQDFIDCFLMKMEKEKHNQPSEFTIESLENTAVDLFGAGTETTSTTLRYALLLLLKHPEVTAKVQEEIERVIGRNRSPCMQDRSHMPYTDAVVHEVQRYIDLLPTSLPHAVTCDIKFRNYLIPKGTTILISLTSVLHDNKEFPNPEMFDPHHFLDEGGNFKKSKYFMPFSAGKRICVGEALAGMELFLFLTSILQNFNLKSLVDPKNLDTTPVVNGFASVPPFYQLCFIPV
Cytochrome P450 2C19, sequence (P33261 whole entry): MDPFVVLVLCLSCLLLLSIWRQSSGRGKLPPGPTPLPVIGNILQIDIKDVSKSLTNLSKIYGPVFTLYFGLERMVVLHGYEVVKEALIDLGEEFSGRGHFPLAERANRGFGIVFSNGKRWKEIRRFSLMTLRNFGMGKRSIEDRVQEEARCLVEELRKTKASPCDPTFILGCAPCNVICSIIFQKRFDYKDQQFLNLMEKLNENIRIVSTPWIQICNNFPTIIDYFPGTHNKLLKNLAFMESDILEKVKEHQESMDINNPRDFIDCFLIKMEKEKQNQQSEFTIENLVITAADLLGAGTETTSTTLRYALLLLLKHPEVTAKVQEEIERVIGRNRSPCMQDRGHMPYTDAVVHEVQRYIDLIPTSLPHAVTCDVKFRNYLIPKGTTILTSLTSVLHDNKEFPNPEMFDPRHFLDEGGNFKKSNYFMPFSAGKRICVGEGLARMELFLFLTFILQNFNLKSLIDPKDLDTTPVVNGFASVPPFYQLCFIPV
Cytochrome P450 3A4, sequence (P08684 whole entry): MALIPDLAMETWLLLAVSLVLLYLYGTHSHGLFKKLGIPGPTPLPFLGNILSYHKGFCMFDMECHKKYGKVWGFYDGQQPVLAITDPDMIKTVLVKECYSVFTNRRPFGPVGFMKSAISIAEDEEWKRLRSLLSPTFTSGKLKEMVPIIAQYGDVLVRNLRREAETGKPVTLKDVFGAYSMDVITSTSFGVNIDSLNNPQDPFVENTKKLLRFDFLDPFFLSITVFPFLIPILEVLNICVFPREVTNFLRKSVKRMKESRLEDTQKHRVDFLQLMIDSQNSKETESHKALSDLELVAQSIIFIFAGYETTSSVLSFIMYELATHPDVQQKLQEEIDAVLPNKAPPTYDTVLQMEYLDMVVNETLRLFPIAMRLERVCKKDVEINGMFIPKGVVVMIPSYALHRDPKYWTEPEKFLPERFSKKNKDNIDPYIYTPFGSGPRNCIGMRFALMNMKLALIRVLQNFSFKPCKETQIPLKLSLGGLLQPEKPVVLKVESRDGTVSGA

The term IC50 denotes the midpoint of a concentration-inhibition curve. For orientation: EC50 means the concentration that produces a half-maximal response. On to `O=C(O)/C=C/c1ccc(NC(=O)C2(NC(=O)c3ccc4c(c3)nc(-c3ccoc3)n4C3CCCCC3)CCC2)cc1`, for which the half-inhibitory concentration (IC50) in the data set with Hepatitis C virus [1] was 50 nM; in [4] it was above 250 µM. The CC50 in [2] was above 10 µM. Besides, the EC50 in the data set on Hepatitis C virus [3] came out at 1100 nM.
For `O=C(O)/C=C/c1ccc(NC(=O)C2(NC(=O)c3ccc4c(c3)nc(-c3ccco3)n4C3CCCCC3)CCC2)cc1`, the IC50 in the data set with Hepatitis C virus [1] is 110 nM; in [4], above 250 µM. In addition, the CC50 in [2] is above 10 µM. Moreover, the EC50 in the data set with Hepatitis C virus [3] amounted to 1200 nM.
For the compound `O=C(O)/C=C/c1ccc(NC(=O)C2(NC(=O)c3ccc4c(c3)nc(-c3ccsc3)n4C3CCCCC3)CCC2)cc1`, the IC50 in the data set with Hepatitis C virus [1] was 120 nM; in data set [4], above 250 µM. The CC50 in [2] was above 10 µM. Besides, the EC50 in the data set with Hepatitis C virus [3] stood at 1500 nM.
As for `Cn1cccc1-c1nc2cc(C(=O)N[C@@H](Cc3c[nH]c4ccc(O)cc34)c3cscn3)ccc2n1C1CCCCC1`, the IC50 in the data set with Hepatitis C virus [1] stood at 730 nM. Further, in data set [2], the CC50 was above 10 µM. For the same compound, the EC50 in the data set with Hepatitis C virus [3] worked out at 2700 nM.
Consider `Cn1cccc1-c1nc2cc(C(=O)NC3(C(=O)Nc4ccc(/C=C/C(=O)O)cc4)CCC3)ccc2n1C1CCCCC1`, for which the IC50 is 90 nM with Hepatitis C virus [1] and above 250 µM in [4]. Besides, in data set [2], the CC50 is above 10 µM. In addition, in the data set with Hepatitis C virus [3], the EC50 was determined as 700 nM.
With `O=C(N[C@@H](Cc1c[nH]c2ccc(O)cc12)c1cscn1)c1ccc2c(c1)nc(-c1ccccn1)n2C1CCCCC1`, the IC50 with Hepatitis C virus [1] stood at 690 nM. In data set [2], the CC50 is above 10 µM. Besides, the EC50 in the data set on Hepatitis C virus [3] is 1900 nM.
As for `O=C(O)/C=C/c1ccc(NC(=O)C2(NC(=O)c3ccc4c(c3)nc(-c3ccccn3)n4C3CCCCC3)CCC2)cc1`, the IC50 was 100 nM with Hepatitis C virus [1] and above 250 µM in [4]. The CC50 in data set [2] was above 10 µM. In the data set with Hepatitis C virus [3], the EC50 was found to be 700 nM.
Consider `O=C(N[C@@H](Cc1c[nH]c2ccc(O)cc12)c1cscn1)c1ccc2c(c1)nc(-c1ccccc1)n2C1CCCCC1`, for which, in the data set on Hepatitis C virus [1], the IC50 amounted to 1160 nM. Besides, the CC50 in [2] was above 10 µM. Besides, in the data set with Hepatitis C virus [3], the EC50 stood at 2400 nM.
As for `O=C(O)/C=C/c1ccc(NC(=O)C2(NC(=O)c3ccc4c(c3)nc(-c3ccccc3)n4C3CCCCC3)CCC2)cc1`, the IC50 in the data set with Hepatitis C virus [1] was 200 nM; in data set [4], above 250 µM. Further, the CC50 in [2] is above 10 µM. The EC50 in the data set on Hepatitis C virus [3] is 1200 nM.
By solubility (thermodynamic) is commonly meant solubility found after equilibrating the solid with the medium. As a reminder, the half-life is how long it takes for the measured level to halve. In the case of `O=C(O)/C=C/c1ccc(NC(=O)C2(NC(=O)c3ccc4c(c3)nc(-c3ccoc3)n4C3CCCCC3)CCCC2)cc1`, the CC50 in data set [2] is above 10 µM. This compound also registered a thermodynamic solubility at 24 h in [5] of 125 µg/mL (≈ 221 µM). Moreover, the EC50 in the data set on Hepatitis C virus [3] was found to be 880 nM. In addition, the Papp in data set [6] worked out at 3.9 ×10⁻⁶ cm/s. Besides, the half-life at 10 µM in data set [7] amounted to 77 min; in [8], 54 min. The IC50 against Cytochrome P450 2C9 was 11.5 µM; against Cytochrome P450 2C19 it was 7.7 µM; in [4], above 250 µM.
Broadly, the Cmax is the highest concentration seen after dosing. Usually Tmax stands for the time from dosing to the highest level. Usually AUC stands for the area under the concentration-time curve, a measure of exposure. By MRT is commonly meant the average time that molecules of a dose stay in the body. For the compound `O=C(O)/C=C/c1ccc(NC(=O)C2(NC(=O)c3ccc4c(c3)nc(-c3ccccn3)n4C3CCCCC3)CCCC2)cc1`, the CC50 in [2] was above 10 µM. For the same compound, the solubility (thermodynamic) at 24 h in data set [5] came to 100 µg/mL (≈ 173 µM). Moreover, the EC50 in the data set with Hepatitis C virus [3] is 580 nM. Also, the Papp in data set [6] amounted to 9.5 ×10⁻⁶ cm/s. Further, the results for the half-life at 10 µM in [7] and in data set [8] were 67 min and 17 min, respectively. Further, the values for the IC50 (against Cytochrome P450 2C9; against Cytochrome P450 2C19; in data set [4]) were 4 µM, 7.4 µM and above 250 µM, respectively. The compound further returned a Cmax in data set [9] of 580 nM. For the same compound, the Tmax in [10] came to 30 min. Further, the AUC in [11] came to 0.51 µM·h. Further, the MRT in data set [12] was determined as 44.4 min. Also, the fraction unbound in the data set listed under Homo sapiens is 0.124.
Consider `O=C(O)/C=C/c1ccc(NC(=O)C2(NC(=O)c3ccc4c(c3)nc(-c3cccs3)n4C3CCCCC3)CCC2)cc1`, for which the IC50 was 110 nM in the data set on Hepatitis C virus [1] and above 250 µM in data set [4]. The CC50 in [2] is above 10 µM. In addition, the EC50 with Hepatitis C virus [3] worked out at 1200 nM.
Turning to `O=C(N[C@@H](Cc1c[nH]c2ccc(O)cc12)C(=O)O)c1ccc2c(c1)nc(-c1cccs1)n2C1CCCCC1`, the IC50 in the data set on Hepatitis C virus [1] worked out at 80 nM.
Regarding `O=C(N[C@@H](Cc1c[nH]c2ccc(O)cc12)c1cscn1)c1ccc2c(c1)nc(-c1cccs1)n2C1CCCCC1`, the IC50 with Hepatitis C virus [1] is 450 nM. In addition, the CC50 in data set [2] is above 10 µM. The EC50 in the data set with Hepatitis C virus [3] turned out to be 2800 nM.
With `Cn1cccc1-c1nc2cc(C(=O)N[C@@H](Cc3c[nH]c4ccc(O)cc34)C(=O)O)ccc2n1C1CCCCC1`, the IC50 with Hepatitis C virus [1] was 60 nM.
As for `O=C(N[C@@H](Cc1c[nH]c2ccc(O)cc12)C(=O)O)c1ccc2c(c1)nc(-c1ccccc1)n2C1CCCCC1`, the IC50 with Hepatitis C virus [1] came out at 230 nM.
Consider `O=C(N[C@@H](Cc1c[nH]c2ccc(O)cc12)C(=O)O)c1ccc2c(c1)nc(-c1ccco1)n2C1CCCCC1`, for which the IC50 with Hepatitis C virus [1] was 80 nM.
As for `O=C(N[C@@H](Cc1c[nH]c2ccc(O)cc12)C(=O)O)c1ccc2c(c1)nc(-c1ccsc1)n2C1CCCCC1`, in the data set with Hepatitis C virus [1], the IC50 was determined as 160 nM.
For `O=C(N[C@@H](Cc1c[nH]c2ccc(O)cc12)c1cscn1)c1ccc2c(c1)nc(-c1ccco1)n2C1CCCCC1`, the IC50 in the data set with Hepatitis C virus [1] is 270 nM. For the same compound, the CC50 in [2] was above 10 µM. The concentration giving a half-maximal response (EC50) with Hepatitis C virus [3] was determined as 3400 nM.
With `O=C(N[C@@H](Cc1c[nH]c2ccc(O)cc12)c1cscn1)c1ccc2c(c1)nc(-c1ccsc1)n2C1CCCCC1`, in the data set with Hepatitis C virus [1], the IC50 turned out to be 520 nM. The CC50 in data set [2] was above 10 µM. For the same compound, in the data set with Hepatitis C virus [3], the EC50 was 2900 nM.
Turning to `O=C(N[C@@H](Cc1c[nH]c2ccc(O)cc12)C(=O)O)c1ccc2c(c1)nc(-c1ccoc1)n2C1CCCCC1`, the IC50 with Hepatitis C virus [1] was 30 nM.
The same measure, in the same setting: the value for `O=C(N[C@@H](Cc1c[nH]c2ccc(O)cc12)C(=O)O)c1ccc2c(c1)nc(-c1ccccn1)n2C1CCCCC1` was 140 nM.
For `O=C(N[C@@H](Cc1c[nH]c2ccc(O)cc12)c1cscn1)c1ccc2c(c1)nc(-c1ccoc1)n2C1CCCCC1`, the IC50 in the data set with Hepatitis C virus [1] turned out to be 220 nM; at Cytochrome P450 3A4, 440 nM. Also, the CC50 in data set [2] is above 10 µM. This compound also returned a thermodynamic solubility at 24 h in data set [5] below 0.1 µg/mL. The EC50 in the data set on Hepatitis C virus [3] was 3600 nM. In the data set on Liver microsomes, the t1/2 is 26 min.

These data come from ChEMBL document CHEMBL1155433, “Benzimidazole Thumb Pocket I finger-loop inhibitors of HCV NS5B polymerase: improved drug-like properties through C-2 SAR in three sub-series” (Bioorg Med Chem Lett, 2010).
